Assay results reported in ChEMBL document CHEMBL1124127, “Central dopaminergic and 5-hydroxytryptaminergic effects of C3-methylated derivatives of 8-hydroxy-2-(di-n-propylamino)tetralin” (J Med Chem, 1988).

Assays:
Rattus norvegicus [1] = experiment: Effect on in vivo accumulation of […] was measured in rat corpus striatum at 22(Micromol/kg) dose; format: functional
Method in brief: (§1)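 Rats not pretreated with reserpine received test drug (hydrochloride or hydrobromide salt) sc in the neck region 60 min before death. NSD 1015 decarboxylase inhibitor (100 mg/kg, i.e., 573 μmol/kg, ip) was given 30 min before decapitation. Brain was dissected on ice. Tissue was homogenized in 0.1 M perchloric acid with α-methyl-DOPA internal standard. Analytes were quantified by ion-pair reversed-phase HPLC-electrochemical detection. Values are means ± SEM, n = 3-7 per treated group.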

Rattus norvegicus [2] = experiment: Effect on in vivo accumulation of DOPA was measured in rat corpus striatum at 2.2 (umol/kg) dose; format: functional; method in brief: as §1
Rattus norvegicus [3] = experiment: Effect on in vivo accumulation of 5-HTP was measured in rat limbic system at 2.2 (umol/kg) dose; format: functional; method in brief: as §1
Rattus norvegicus [4] = experiment: Effect on in vivo accumulation of 5-HTP was measured in rat corpus striatum at 2.2 (umol/kg) dose; format: functional; method in brief: as §1
Rattus norvegicus [5] = experiment: Effect on in vivo accumulation of DOPA was measured in rat limbic system at 2.2 (umol/kg) dose; format: functional; method in brief: as §1
Rattus norvegicus [6] = experiment: Effect on in vivo accumulation of 5-HTP was measured in rat corpus striatum at 22(umol/kg) dose; format: functional; method in brief: as §1
[7] = molecular target: T1, 5-hydroxytryptamine receptor 1A (Rattus norvegicus, UniProt P19327); experiment: Inhibitory activity tested in vitro at 5-hydroxytryptamine 1A receptor binding site in rat
T1 sequence (P19327 whole entry): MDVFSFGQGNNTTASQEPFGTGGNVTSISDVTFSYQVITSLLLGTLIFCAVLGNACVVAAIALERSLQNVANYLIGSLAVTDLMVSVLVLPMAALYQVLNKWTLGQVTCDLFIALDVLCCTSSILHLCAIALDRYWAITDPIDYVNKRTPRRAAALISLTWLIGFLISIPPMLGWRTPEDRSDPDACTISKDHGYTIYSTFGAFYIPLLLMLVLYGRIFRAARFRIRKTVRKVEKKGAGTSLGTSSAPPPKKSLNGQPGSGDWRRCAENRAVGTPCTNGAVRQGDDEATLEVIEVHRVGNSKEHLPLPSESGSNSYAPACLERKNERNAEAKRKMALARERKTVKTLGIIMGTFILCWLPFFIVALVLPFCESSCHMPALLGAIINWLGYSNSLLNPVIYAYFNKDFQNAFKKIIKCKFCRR
Method in brief: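 Competition binding used rat brain membranes washed in 50 mM Tris-HCl pH 7.4, preincubated 10 min at 37 °C to remove 5-HT, and used at 10 mg wet tissue/mL. Assay: 1 nM [3H]-8-OH-DPAT, 3 mM CaCl2, 100 µM pargyline, 15 min at 37 °C, then filtration on PEI-treated filters. Nonspecific binding was set with 10 µM 5-HT. IC50 came from four-parameter logistic regression, mean ± SEM of N experiments.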

Rattus norvegicus [8] = experiment: Effect on in vivo accumulation of DOPA was measured in rat corpus striatum at 22(Micromol/kg) dose; format: functional; method in brief: as §1
Rattus norvegicus [9] = experiment: Effect on in vivo accumulation of dopamine(DA) was measured in rat limbic system at 22(Micromol/kg) dose; format: functional
Method in brief: (§2)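 Non-reserpinized rats got the test drug sc in the neck (5 mL/kg) 60 min before death, and NSD 1015 (573 µmol/kg ip) 30 min before death. After decapitation, the limbic system was dissected on ice, frozen and homogenized in 0.1 M perchloric acid with α-methyl-DOPA internal standard. DA was measured by ion-pair reversed-phase HPLC with electrochemical detection. Data are mean ± SEM (controls n=17-19, treated 3-7), analysed by ANOVA/Dunnett.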

Rattus norvegicus [10] = experiment: Effect on in vivo accumulation of dopamine(DA) was measured in rat limbic system at 2.2 (umol/kg) dose; format: functional; method in brief: as §2
Rattus norvegicus [11] = experiment: Effect on in vivo accumulation of […] was measured in rat corpus striatum at 2.2 (umol/kg) dose; format: functional; method in brief: as §1
Rattus norvegicus [12] = experiment: Effect on in vivo accumulation of DOPA was measured in rat limbic system at 22(Micromol/kg) dose; format: functional; method in brief: as §1
Rattus norvegicus [13] = experiment: Effect on in vivo accumulation of 5-HTP was measured in rat limbic system at 22(Micromol/kg) dose; format: functional; method in brief: as §1
Rattus norvegicus [14] = experiment: Effect on in vivo accumulation of dopamine(DA) was measured in rat limbic system at 2.5 (umol/kg) dose; format: functional; method in brief: as §2
Rattus norvegicus [15] = experiment: Effect on in vivo accumulation of […] was measured in rat corpus striatum at 2.5 (umol/kg) dose; format: functional; method in brief: as §1
Rattus norvegicus [16] = experiment: Effect on in vivo accumulation of 5-HTP was measured in rat limbic system at 25(Micromol/kg) dose; format: functional; method in brief: as §1
Rattus norvegicus [17] = experiment: Effect on in vivo accumulation of 5-HTP was measured in rat limbic system at 50(Micromol/kg) dose; format: functional; method in brief: as §1
Rattus norvegicus [18] = experiment: Effect on in vivo accumulation of DOPA was measured in rat corpus striatum at 25(Micromol/kg) dose; format: functional; method in brief: as §1
Rattus norvegicus [19] = experiment: Effect on in vivo accumulation of dopamine(DA) was measured in rat limbic system at 50(Micromol/kg) dose; format: functional; method in brief: as §2
Rattus norvegicus [20] = experiment: Effect on in vivo accumulation of DOPA was measured in rat limbic system at 2.5 (umol/kg) dose; format: functional; method in brief: as §1
Rattus norvegicus [21] = experiment: Effect on in vivo accumulation of 5-HTP was measured in rat corpus striatum at 25 (umol/kg) dose; format: functional; method in brief: as §1
Rattus norvegicus [22] = experiment: Effect on in vivo accumulation of 5-HTP was measured in rat limbic system at 2.5 (umol/kg) dose; format: functional; method in brief: as §1
Rattus norvegicus [23] = experiment: Effect on in vivo accumulation of […] was measured in rat corpus striatum at 25(Micromol/kg) dose; format: functional; method in brief: as §1
Rattus norvegicus [24] = experiment: Effect on in vivo accumulation of […] was measured in rat corpus striatum at 50(Micromol/kg) dose; format: functional; method in brief: as §1
Rattus norvegicus [25] = experiment: Effect on in vivo accumulation of DOPA was measured in rat corpus striatum at 50(Micromol/kg) dose; format: functional; method in brief: as §1
Rattus norvegicus [26] = experiment: Effect on in vivo accumulation of DOPA was measured in rat limbic system at 50(Micromol/kg) dose; format: functional; method in brief: as §1
Rattus norvegicus [27] = experiment: Effect on in vivo accumulation of 5-HTP was measured in rat corpus striatum at 50(umol/kg) dose; format: functional; method in brief: as §1
Rattus norvegicus [28] = experiment: Effect on in vivo accumulation of dopamine(DA) was measured in rat limbic system at 25(Micromol/kg) dose; format: functional; method in brief: as §2
Rattus norvegicus [29] = experiment: Effect on in vivo accumulation of DOPA was measured in rat limbic system at 25(Micromol/kg) dose; format: functional; method in brief: as §1
Rattus norvegicus [30] = experiment: Effect on in vivo accumulation of DOPA was measured in rat corpus striatum at 2.5 (umol/kg) dose; format: functional; method in brief: as §1
Rattus norvegicus [31] = experiment: Effect on in vivo accumulation of 5-HTP was measured in rat corpus striatum at 2.5(umol/kg) dose; format: functional; method in brief: as §1

CCCN(CCC)[C@H]1Cc2c(O)cccc2C[C@@H]1C (stereo in doubt; (+)-11)
Activity (Rattus norvegicus [1]): <4089 ng/g | Activity (Rattus norvegicus [2]): 1008 ng/g | Activity (Rattus norvegicus [3]): 144 ng/g | Activity (Rattus norvegicus [4]): 87.3 ng/g | Activity (Rattus norvegicus [5]): 389 ng/g | Activity (Rattus norvegicus [6]): <56.4 ng/g | IC50 [7]: 60.5 nM | Activity (Rattus norvegicus [8]): 959 ng/g | Activity (Rattus norvegicus [9]): <839 ng/g | Activity (Rattus norvegicus [10]): 1067 ng/g | Activity (Rattus norvegicus [11]): 5158 ng/g | Activity (Rattus norvegicus [12]): 400 ng/g | Activity (Rattus norvegicus [13]): <89.5 ng/g

CCCN(CCC)[C@H]1Cc2c(O)cccc2C[C@H]1C (stereo in doubt; (-)-15)
Activity (Rattus norvegicus [14]): 1133 ng/g | Activity (Rattus norvegicus [15]): 4439 ng/g | Activity (Rattus norvegicus [16]): <120 ng/g | Activity (Rattus norvegicus [17]): <88.3 ng/g | Activity (Rattus norvegicus [18]): 1241 ng/g | Activity (Rattus norvegicus [19]): 1065 ng/g | Activity (Rattus norvegicus [20]): <463 ng/g | Activity (Rattus norvegicus [21]): <65.4 ng/g | Activity (Rattus norvegicus [22]): 163 ng/g | Activity (Rattus norvegicus [23]): 4751 ng/g | Activity (Rattus norvegicus [24]): 5282 ng/g | Activity (Rattus norvegicus [25]): 1001 ng/g | Activity (Rattus norvegicus [26]): 396 ng/g | IC50 [7]: 486 nM | Activity (Rattus norvegicus [27]): <45.8 ng/g | Activity (Rattus norvegicus [28]): 1094 ng/g | Activity (Rattus norvegicus [29]): <521 ng/g | Activity (Rattus norvegicus [30]): 1080 ng/g | Activity (Rattus norvegicus [31]): 96.6 ng/g
